Reference: ChEMBL document CHEMBL1123502, “Synthesis of [[(naphthalenylmethoxy)- and [[(quinolinylmethoxy)phenyl]amino]oxoalkanoic acid esters. A novel series of leukotriene D4 antagonists and 5-lipoxygenase inhibitors” (J Med Chem, 1986)

Assays:
Assay type in all cases: functional
Cavia porcellus [1] = organism: Cavia porcellus; assay: Compound was evaluated for its effect on LTC4-induced contraction of guinea pig trachea
Summary of the method: (§1)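 Isolated guinea pig tracheal spiral strips were contracted with LTC4 or LTD4, with antagonist at 3×10^-6 M versus untreated control. Responses are expressed as percentage of the tissue's maximal response to carbachol (1 mM). Potency is given as -log of the agonist concentration (M) giving a half-maximal response. pKB = -log([B]/(dose ratio - 1)), where dose ratio = treated ED50 ÷ control ED50. Control vs treated compared by unpaired Student's t test.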

Cavia porcellus [2] = organism: Cavia porcellus; assay: Compound was evaluated for its effect on LTD4-induced contraction of guinea pig trachea. percentage of maximal response of tissue to carbachol; summary of the method: as §1
Cavia porcellus [3] = organism: Cavia porcellus; assay: Compound was evaluated for its effect on LTD4-induced contraction of guinea pig trachea; summary of the method: as §1
Cavia porcellus [4] = organism: Cavia porcellus; assay: Compound was evaluated for its effect on LTC4-induced contraction of guinea pig trachea. percentage of maximal response of tissue to carbachol; summary of the method: as §1

With `CCCc1c(OCCCCc2nnn[nH]2)ccc(C(C)=O)c1O` [TOMELUKAST] the “-Log ED50” value (Cavia porcellus [1]) was 7.47, the pKB (Cavia porcellus [1]) was 5.74 and the Max contractility (Cavia porcellus [2]) was 57%. For the same compound, the “-Log ED50” value (Cavia porcellus [3]) was 7.49, the pKB (Cavia porcellus [3]) was 5.63 and the Max contractility (Cavia porcellus [4]) was 73%.
